Assay outcomes: PubChem BioAssay, Sanford-Burnham Center for Chemical Genomics
Sampled rows, rich in hits. Any-hit rate of the full collection: about 1.5%.
APJ antagonist – antagonists of human apelin receptor APJ, primary screen, CHO-K1 cells, beta-arrestin complementation, luminescence; P35414; inhibition, % at 20 µM; actives 0.32% (n = 330,000);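 active = inhibition above about 40% at 20 µM, limit read from the data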;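 note: cells challenged with 10 nM apelin-13 agonist together with compound; plate controls were apelin-13 plus DMSO wells for no effect and DMSO wells lacking apelin-13 for full effect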
CCR6 antagonist – CCR6 receptor antagonists, primary screen, cell-based, CHO-K1, luminescence, beta-arrestin, uHTS | actives 0.49% (n = 340,000) | C-C chemokine receptor type 6 (Homo sapiens), P51684 | inhibition, % at 20 µM | AID 493098, 2011 | CHO-K1 CCR6 PathHunter beta-arrestin, CCL20-stimulated;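 active = compounds whose inhibition of the agonist-driven luminescence signal at 20 µM reaches about 50%, limit read from the data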;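 note: cells stimulated with CCL20 at 14 nM final; plate controls were DMSO with CCL20 for no effect and DMSO without agonist for full effect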
Target sequence (P51684 whole entry, looked up): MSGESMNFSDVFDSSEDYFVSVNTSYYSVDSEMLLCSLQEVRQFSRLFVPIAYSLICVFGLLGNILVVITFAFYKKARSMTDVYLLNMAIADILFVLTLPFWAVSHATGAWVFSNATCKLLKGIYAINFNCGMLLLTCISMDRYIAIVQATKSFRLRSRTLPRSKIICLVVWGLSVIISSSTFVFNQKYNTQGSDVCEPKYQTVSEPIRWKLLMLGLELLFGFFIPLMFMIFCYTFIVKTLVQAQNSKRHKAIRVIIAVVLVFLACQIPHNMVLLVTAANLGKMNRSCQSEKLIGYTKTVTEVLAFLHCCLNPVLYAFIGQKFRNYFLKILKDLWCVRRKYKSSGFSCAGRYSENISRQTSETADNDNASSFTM
EBI2 antag – EBI2 receptor antagonists, beta-arrestin recruitment, primary screen, cell-based, luminescence, 7a,25-OHC stimulation, uHTS | 7a,25-OHC stimulated | inhibition, % at 5 µM | actives 0.81% (n = 360,000) | AID 651636, 2012; in the data active = inhibition above about 38%;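 note: enzyme fragment complementation signal reports receptor beta-arrestin coupling in cells; 0% = agonist plus DMSO wells and 100% = wells without agonist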
CXCR6 block – CXCR6 receptor inhibitors, primary screen, cell-based, beta-arrestin, luminescence, CHO-K1 PathHunter, 1536-well. inhibition, % at 20 µM. actives 0.36% (n = 360,000). C-X-C chemokine receptor type 6 (Homo sapiens), O00574; in the data active = inhibition above about 34%, passing the limit was not always enough;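 note: antagonist mode with CXCL16 agonist at 10 nM final; 0% = 10 nM CXCL16 with DMSO and 100% = unstimulated wells without agonist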
APJ agonist – agonists of human apelin receptor APJ, primary screen, CHO-K1 cells, PathHunter beta-arrestin, luminescence | P35414 | 0% DMSO wells, 100% apelin | activation, % at 20 µM | actives 0.11% (n = 330,000);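 active = activation more than six SD over the plate average, tested at 20 µM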;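 note: 0% = DMSO alone and 100% = apelin-13 at 10 nM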
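Assay system: engineered CHO-K1 APJ arrestin reporter cells; Amount: 1000 CHO-K1 reporter cells seeded per well; Dosing: one dose, 20 µM compound, 1% DMSO; Times: compound stimulation 90 min at 25 °C, detection 60 min; Measured by: luminescent beta-gal fragment complementation, chemiluminescent substrate; Read-out: APJ–arrestin association signal; Controls: DMSO vs Apelin-13 10 nM.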
CXCR6 confirm – CXCR6 receptor antagonists, confirmation, cell-based, single concentration, beta-arrestin, luminescence; actives 65% (n = 700); CHO-K1 CXCR6 PathHunter beta-arrestin; inhibition, % at 20 µM; AID 602409, 2012; shares compounds with CXCR6 block;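 active = mean inhibition over four retests above 40%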;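 note: receptor stimulated with 10 nM CXCL16 agonist; beta-galactosidase fragment complementation upon beta-arrestin recruitment to receptor; plate controls were CXCL16 plus DMSO for no effect and DMSO without CXCL16 for full effect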
EBI2 antag conf – EBI2 antagonist hit retest, beta-arrestin, confirmation, cell-based, single concentration, luminescence, 7a,25-OHC stimulation | actives 29% (n = 2,400) | shares compounds with EBI2 antag | AID 651997, 2013 | 7a,25-OHC antagonism | inhibition, % at 5 µM;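 active = inhibition of at least 50%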
EBI2 agonist – EBI2 agonist activity of antagonist hits, confirmation, counter-screen for EBI2 antagonist project, cell-based, single concentration, agonist mode, luminescence; shares compounds with EBI2 antag; EBI2-expressing cells, 60 min; 0% vehicle, 100% 7α,25-dihydroxycholesterol control; 2,400 tested, under 10 active; activation, % at 5 µM;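 active = activation of at least 50%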
bGal counter – E. coli beta-galactosidase enzyme inhibition, confirmation, counter-screen for EBI2 antagonist project, biochemical, luminescence, single concentration; shares compounds with EBI2 antag; purified beta-galactosidase, luminescent Galacton Star, 15 min; inhibition, % at 5 µM; actives 1% (n = 2,400);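 active = replicate-average signal at least 3 plate SD below neutral wells, shown as high inhibition, flagging enzyme-inhibiting false positives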;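 note: 0% = DMSO wells with enzyme and 100% = wells lacking enzyme; higher means stronger loss of beta-gal luminescence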
Numbers without * were called inactive; / = no result shown.

SMILES	APJ antagonist	CCR6 antagonist	EBI2 antag	CXCR6 block	APJ agonist	CXCR6 confirm	others
CCN(CC)CCNC(=O)c1ccc2c(c1NCCO)C(=O)c1ccccc1C2=O	-7	19	1	8	-1	/
C=C1C(=O)c2sccc2C(c2ccc(OC)c(OC)c2)C1COC(C)=O (configuration not stated)	/	92*	60*	94*	/	97*
CNc1cncc(-c2cccnc2)n1	/	/	-7	0	/	/
COc1ccc(CNC(=O)C2CCN(S(=O)(=O)c3ccc(Br)s3)CC2)cc1	5	21	68*	7	-1	/	EBI2 antag conf=32;EBI2 agonist=-2;bGal counter=-9
CC(OC(=O)c1nc(-c2ccccc2)n(-c2ccccc2)n1)C(=O)Nc1cc(Cl)cc(Cl)c1 (configuration not stated)	1	9	3	47*	-1	13
COc1cc(C)ccc1S(=O)(=O)NC(=O)C1(C)CCN1C(=O)COc1ccc(Cl)cc1 (configuration not stated)	/	/	-5	0	/	/
O=C(/C=C/c1cccc(F)c1)c1ccc(N2CCOCC2)cc1	0	27	58*	10	-5	/	EBI2 antag conf=38;EBI2 agonist=0;bGal counter=3
O=C(c1cc(C2CC2)on1)N1CCN(C(c2ccccc2)c2ccccc2)CC1	9	17	13	13	-4	/
O=C(c1ccccc1)c1sc(Nc2ccc3c(c2)OCO3)nc1-c1ccccc1	/	/	50*	13	/	/	EBI2 antag conf=47;EBI2 agonist=0;bGal counter=9
Cc1cc(=O)[nH]c(N=N/C(=N/Nc2ccccc2C)c2ccccc2)n1	12	21	-11	3	-7	/
Cc1ccc(C(=O)C2C(=O)C3CCC2C3)cc1 (configuration not stated)	/	/	-3	-2	/	/
CCC[n+]1c(C)sc2c3c(ccc21)CCCC3	28	25	1	42*	-1	2
Nc1c(S(=O)(=O)c2ccccc2)c2nc3ccccc3nc2n1/N=C/c1cccc(O)c1	-4	1	68*	-7	1	/	EBI2 antag conf=38;EBI2 agonist=1;bGal counter=-9
O=C(NCCN1CCC(n2c(=O)[nH]c3ccccc32)CC1)c1ccc(Cl)c(Cl)c1	/	/	-4	0	/	/
CCOC(=O)C1CCCN(C(=O)c2ccc(SC(F)(F)F)cc2)CC1 (configuration not stated)	/	/	2	0	/	/
CCN(CC)C(=O)CSc1nc2c(sc(=S)n2CC)c(=O)n1-c1ccccc1	-4	-1	10	6	-3	/
COc1ccc(NC(=O)Nc2ncn(Cc3cccc(C(F)(F)F)c3)n2)cc1OC	3	-7	3	-3	6	/
CC(=O)Nc1ccc(S(=O)(=O)N2CCN(CC(O)COc3ccc4ccccc4c3)CC2)cc1 (configuration not stated)	-24	7	57*	-14	0	/	EBI2 antag conf=24;EBI2 agonist=1;bGal counter=4
CC1(C(=O)Nc2ccc(Cl)c(Cl)c2)CCN1C(=O)CCC1CCCC1 (configuration not stated)	/	/	3	0	/	/
Cc1ccc(CN2C(=O)CSCC2(C)C(=O)NC(C)C)cc1 (configuration not stated)	/	/	-1	/	/	/
CCOc1ccc(CN2CCN(Cc3cn(CC)nc3C)CC2CCO)cc1 (configuration not stated)	11	-10	1	47*	-3	2
Cc1c(CCCl)c(Cl)n2c(nc3ccccc32)c1C#N	/	63*	67*	44*	/	40
O=C1NN(c2ccc(Cl)cc2)C(=O)/C1=C\c1ccc(-c2cccc(C(=O)O)c2)o1	/	22	-9	20	/	/
O=C(NC1CCCC1)C1CCN(C(=O)c2ccc(-c3ccccc3)cc2)CC1	6	-1	49*	-4	-2	/	EBI2 antag conf=39;EBI2 agonist=-1;bGal counter=-9
CC(Oc1cccc(Br)c1)C(=O)NNC(=O)c1ccccn1 (configuration not stated)	15	48	-6	52*	-4	56*
SMILES	APJ antagonist	CCR6 antagonist	EBI2 antag	CXCR6 block	APJ agonist	CXCR6 confirm	others
C=C1C(=O)C23C(O)C1CCC2C12CCCC(C)(COC(C)=O)C1C(O)C3(O)OC2 (configuration not stated)	/	103*	77*	76*	/	95*
CCN1CCN(C(=O)/C=C/c2ccc(F)cc2)CC1	2	4	84*	0	0	/	EBI2 antag conf=71*;EBI2 agonist=0;bGal counter=5
CC(C)=CCCC(C)c1cc(C(=O)NCCc2ccc(O)cc2)c(N)s1 (configuration not stated)	/	/	24	/	/	/
Cc1cccc(N2CCN(C(=O)NCc3ccc(F)cc3)CC2)c1C	-25	9	58*	0	-3	/	EBI2 antag conf=43;EBI2 agonist=1;bGal counter=4
O=C(Nc1ccccc1)c1ccc(Nc2c([N+](=O)[O-])cc([N+](=O)[O-])c3ccccc23)cc1	75*	84*	49*	56*	-10	67*	EBI2 antag conf=47;EBI2 agonist=-1;bGal counter=23
CS(=O)(=O)c1ccc(C(=O)OCC(=O)N2CCN(CCC3CCCCC3)CC2)cc1[N+](=O)[O-]	/	/	48*	54*	/	71*	EBI2 antag conf=54*;EBI2 agonist=-1;bGal counter=-17
CC(C)N1CCCC(C)(C(=O)Nc2nc3ccccc3[nH]2)C1 (configuration not stated)	/	/	-15	5	/	/
COc1ccc(C(=O)NC23CC4CC(CC(C4)C2)C3)cc1	-11	5	-3	4	-1	/
COCCN1C(=O)CCC1(C)c1nnnn1-c1ccc2c(c1)OCCO2 (configuration not stated)	/	/	-7	-5	/	/
